This is a sample that favours compounds with a hit; in the whole collection about 2.1% have one here.
Pemphigus Ab inh – blocks pemphigus antibody binding to human desmoglein-3; DSG3-coupled beads, scFv-anti-DSG3-GFP binding, flow cytometry; active compounds read low; binding (percent of control), % at 10 µM; hit rate 0.48% among 310,000;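 active = binding more than 3 SD below its plate's average and above zero; inconclusive = below that plate limit but binding exactly zero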;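 also: hits lower antibody fragment binding to DSG3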
Runt-SMMHC FRET – inhibitors of human RUNX1 Runt domain binding to CBFb-SMMHC; hit rate 0.74% among 220,000; AID 1434; Q01196+Q13951; inhibition, % at 20 µM; Cerulean-Runt/Venus-CBFb-SMMHC FRET ratio 530/480, 1 h;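 active = mean inhibition across duplicate retests at 20 µM reaching about 50%, limit read from the data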;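 also: 0% = DMSO wells and 100% = wells with excess untagged CBFb-SMMHC; inhibitors lower the FRET ratio by blocking Runt binding to CBFb-SMMHC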
Runt-CBFb FRET – blocks binding of human RUNX1 Runt domain to CBFb; hit rate 0.46% among 220,000; Q01196+Q13951; inhibition, % at 20 µM; Cerulean-Runt/Venus-CBFb FRET ratio 530/480, 1 h; AID 1496;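 active = inhibition over about 50% at 20 µM in the single-dose screen, limit read from the data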;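 also: 0% = DMSO wells and 100% = excess unlabeled CBFb competitor control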
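test system = Cerulean-Runt domain fusion protein, energy donor | probe or stimulus = Venus-CBFb binding partner, 100 nM | incubation = two 1 h room-temperature incubations shielded from light | detection = fluorescence energy transfer, 422 nm excitation, 530/480 nm emission | measure = loss of energy transfer signal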
Hck-Nef inh – inhibitors of human Hck kinase activated by Nef | P08631 | Recombinant Hck-YEEI plus Nef, Z-Lyte FRET kinase assay | inhibition, % at 20 µM | hit rate 0.68% among 220,000 | AID 463187;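 active = Hck-Nef kinase inhibition above about 50%, limit read from the data; inactive = inhibition below that limit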;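 also: 0% = DMSO with Hck plus Nef and 100% = Hck alone without Nef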
Target sequence (P08631 whole entry, looked up): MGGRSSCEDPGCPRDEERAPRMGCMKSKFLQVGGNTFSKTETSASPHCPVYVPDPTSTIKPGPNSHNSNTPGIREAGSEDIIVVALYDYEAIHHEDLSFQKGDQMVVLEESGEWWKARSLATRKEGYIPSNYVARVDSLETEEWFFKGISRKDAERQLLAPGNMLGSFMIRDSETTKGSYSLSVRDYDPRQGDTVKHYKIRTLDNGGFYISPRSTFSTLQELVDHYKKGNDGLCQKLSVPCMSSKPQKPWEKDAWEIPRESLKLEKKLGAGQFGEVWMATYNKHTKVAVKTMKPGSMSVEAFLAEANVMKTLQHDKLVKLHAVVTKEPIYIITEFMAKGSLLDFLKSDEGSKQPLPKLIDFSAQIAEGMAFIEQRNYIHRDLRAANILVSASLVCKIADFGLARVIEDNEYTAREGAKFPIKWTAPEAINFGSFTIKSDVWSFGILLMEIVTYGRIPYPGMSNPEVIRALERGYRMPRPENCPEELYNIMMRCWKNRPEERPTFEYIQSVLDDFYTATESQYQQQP
RanGTP-Imp inh – inhibitors of RanGTP-importin-beta interaction, primary screen, biochemical, FRET, CFP-Ran, YFP-importin-beta, homogeneous; AID 2216; hit rate 1.1% among 300,000; inhibition, % (concentration not given with the values); cell-free CFP-Ran/YFP-importin-beta FRET ratio;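 active = more than half of the replicate wells show a fall in the fluorescence ratio signal beyond about 16%, limit read from the data, passing the limit was not always enough; inconclusive = exactly half of the replicate wells pass the set limit; inactive = fewer than half of replicates pass the limit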;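 also: 0% = DMSO wells and 100% = Ran loaded with GDP instead of GTP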
p-CIP stab down – lowers stability of the mouse p/CIP coactivator protein | Q05BA5 | F442A p/CIP-EGFP cells, EGFP fluorescence, 16 h | decrease of EGFP signal, % at 10 µM | hit rate 0.01% among 290,000 | AID 1984;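 active = EGFP signal decrease of at least 30% at 10 µM or well 3 SD below plate mean, unless failing retest; inactive = the rest, including hits failing retest or dose response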
Active calls of the source: *; ? = inconclusive; / = no result shown.

SMILES | Pemphigus Ab inh | Runt-SMMHC FRET | Runt-CBFb FRET | Hck-Nef inh | RanGTP-Imp inh | p-CIP stab down
O=[N+]([O-])c1ccc2[nH]c(O)c(N=NC3CCS(=O)(=O)C3)c2c1 (configuration not stated) | 84.9* | -0.9 | -1.0 | 23.3 | 1.2 | -6.1
CCc1cccc(CC)c1C(OC(C)=O)c1cccnc1 (configuration not stated) | 112.5 | / | / | / | 4.4 | /
O=C(NC1=NCCS1)c1cc(-c2cccs2)nc2ccccc12 | 98.8 | -1.4 | 1.0 | 14.9 | 5.0 | 1.7
Cc1ccc(S(=O)(=O)c2cc3c(=O)n4cc(C)ccc4nc3n(CC3CCCO3)c2=N)cc1 (configuration not stated) | / | 89.5* | 85.7* | / | / | 4.1
CCc1cccc(NC(=O)C2CCCN2S(=O)(=O)c2ccc3c(c2)CC(C)N3C(C)=O)c1 (configuration not stated) | 110.4 | / | / | / | 2.6 | -6.6
O=C(O)c1ccc(C=C(c2nc3ccccc3s2)c2nc3ccccc3s2)cc1 | 116.8 | -2.3 | -5.8 | 21.1 | -0.7 | 20.0
Cc1cc2cc(CNC(=S)Nc3ccc(OC(F)F)cc3)ccc2n1C | 62.5* | 2.8 | -0.9 | -4.9 | 0.3 | -4.0
CC(C)CCn1c(COc2ccccc2)nn(CCC#N)c1=S | 104.6 | / | / | / | 1.3 | -1.2
O=C(COC(=O)/C=C/c1ccc(F)cc1)NC1CCCCCC1 | 125.9 | / | / | / | / | /
c1c[nH]c(CN2CCN(Cc3ncc[nH]3)CC2)n1 | 97.8 | / | / | / | / | /
CC(C)N1CCc2c(sc(NC(=O)c3cc4cc([N+](=O)[O-])ccc4s3)c2C(N)=O)C1 | 108.9 | -0.5 | -2.1 | 9.3 | 32.9* | -50.0
N#CC1=C(N)SC(N)=C(C#N)C1CCc1ccccc1 | / | 38.9 | 25.9 | 5.0 | ? | -20.1
CCn1c(O)c(/C=C2\C=Nc3ccccc32)sc1=O | 101.3 | 2.9 | -2.1 | 18.9 | -0.4 | 12.0
Cc1cccc(NC(=O)CN2CCN(C(=O)CN3C(=O)NC4(CC(C)CC(C)(C)C4)C3=O)CC2)c1C (configuration not stated) | 106.5 | / | / | / | / | /
C=CCn1c(O)c(C=Nc2ccccc2)sc1=S | 109.1 | 12.4 | 1.5 | 12.8 | -2.7 | 3.7
Cc1nn(-c2ccccc2)c2c1cc1c(=O)n(C)c(=O)nc-1n2-c1ccccc1F | 104.5 | 23.4 | 8.8 | 87.4* | ? | 13.3
Cc1ccc(N=Nc2c(C)[nH]n(C(N)=S)c2=O)cc1 | 107.6 | -2.1 | -2.2 | -33.4 | 0.4 | 0.2
O=C1c2ccc(Cl)cc2S(=O)(=O)c2cccc(C(=O)N3CCC(Cc4ccccc4)CC3)c21 | 106.0 | / | / | / | / | /
CC(C)(C)NCC(O)c1cc(O)cc(O)c1 (configuration not stated) | 45.0* | 0.8 | -0.6 | -4.1 | 9.5 | 1.7
O=c1cc(-c2ccc(O)cc2)oc2c1ccc1ccccc12 | 91.3 | / | / | / | / | /
CN(C)S(=O)(=O)c1cccc(NC(=O)COC(=O)CNC(=O)c2cccc([N+](=O)[O-])c2)c1 | 93.2 | 0.1 | 3.8 | 13.9 | 2.4 | 9.9
COc1cc(OC)cc(C(=O)OCc2cc3ccccc3[nH]c2=O)c1 | 80.0* | -6.3 | -2.9 | 3.0 | 0.5 | 14.5
COc1cc2c(cc1NC(=S)NC(=O)/C=C/c1ccc(OC)c(OC)c1)oc1ccccc12 | 67.8* | -12.8 | -7.7 | 32.7 | / | 7.7
COc1ccc(-c2cn3c(C)c(C(=O)Nc4ccncc4)sc3n2)cc1 | 97.9 | 1.7 | 11.6 | 5.5 | 1.5 | -17.3
CN1CCN(c2nc3ccccc3nc2C(C#N)C(=O)OC2CCCCC2)CC1 (configuration not stated) | 108.2 | 1.5 | 0.0 | -4.0 | 15.2* | -14.5
SMILES | Pemphigus Ab inh | Runt-SMMHC FRET | Runt-CBFb FRET | Hck-Nef inh | RanGTP-Imp inh | p-CIP stab down
CN1CC=C2C(C#N)=C(N)C(C#N)(C#N)[C@H](c3cccs3)[C@H]2C1 | 117.4 | 75.1* | 36.8 | 14.8 | 54.6* | -10.6
CC(C)c1nc(SCC(=O)Nc2ccc3c(c2)OCCO3)n[nH]1 | 109.8 | -3.0 | -0.4 | 9.6 | 19.5* | 8.9
COc1cc(/C=C(/C#N)c2nc(-c3cc4ccccc4oc3=O)cs2)cc([N+](=O)[O-])c1O | / | -28.9 | -13.6 | 113.8* | / | 3.0
Cc1cc(O)c(C=O)c2c1C(=O)Oc1c(CO)c(O)c3c(c1O2)C(O)OC3=O (configuration not stated) | / | 40.0 | 53.1* | 32.8 | / | -1.9
Cc1ccc(/C=C/S(=O)(=O)NCCC(=O)NCc2ccccc2F)cc1 | 125.3 | / | / | / | / | /
Cc1cccc(-n2c3nc(=O)[nH]c(=O)c-3cc3c(C)nn(-c4ccccc4)c32)c1C | 90.8 | 31.2 | 17.0 | 23.4 | 2.9 | -6.6
O=[N+]([O-])c1ccc2[nH]c(O)c(N=Nc3ccc(F)cc3)c2c1 | 92.3 | / | / | / | 8.2 | -3.4
CCOc1ccc(C(=O)Cn2cnc3ccccc3c2=O)cc1 | 89.0 | / | / | / | ? | -0.6
Nc1c(C(=O)NCC2CCCO2)sc2nc3c(c(-c4ccco4)c12)CC/C3=C\c1ccco1 (configuration not stated) | 75.6 | -2.9 | 29.0 | 88.3* | / | -12.3
COC(=O)c1cccc(/C=N/NC(N)=S)c1O | 98.3 | 84.0* | 38.9 | -79.2 | 42.3* | -4.2
COc1cc(OC)c(NC(=O)c2c(-c3ccccc3)noc2C)cc1Cl | 70.4* | -1.5 | -0.5 | 16.2 | -4.3 | -1.9
COc1ccc(NC(=O)CN2C(=O)/C(=C3\SC(=S)N(CCC(=O)O)C3=O)c3ccccc32)cc1 | 81.9* | / | / | / | 1.6 | -1.2
Cn1cnc(C(=O)NCc2ccccc2)c1C(=O)NCc1ccccc1 | 69.9* | / | / | / | / | /
CN(C)CCC(O)(c1ccccc1)c1ccccc1 | 102.2 | 0.3 | 0.0 | -1.4 | 1.1 | 2.6
Cn1c(=O)c(=O)n(C)c2cc(S(=O)(=O)N3CCN(c4cccc(C(F)(F)F)c4)CC3)ccc21 | 70.6* | -5.0 | -1.9 | -0.2 | 0.1 | -4.4
CCN(CC)c1ccc(C=Nc2cccc(S(=O)(=O)N3CCOCC3)c2)c(O)c1 | 106.7 | / | / | / | / | /
Cc1cc(=O)oc2c(C)c(OC(=O)c3ccco3)ccc12 | 111.3 | / | / | / | 0.9 | -7.9
COc1cccc(-c2nc(NCc3ccco3)c3ccccc3n2)c1O | 64.2* | -3.5 | / | -0.3 | 2.4 | -4.8
CC(=O)N1c2ccc(S(=O)(=O)N3CCCC(C(=O)N4CCC(C)CC4)C3)cc2CC1C (configuration not stated) | -9.0* | / | / | / | -2.4 | -16.0
O=C(NCc1ccccc1)c1ccccc1 | 101.3 | / | / | / | / | /
COc1ccc(OCC(=O)Nc2ccc(NC(=O)c3cccs3)c(OC)c2)cc1 | 103.7 | 2.9 | 1.1 | 17.8 | -2.7 | -8.2
CCn1c(O)c(/C=C2\C=Nc3ccccc32)sc1=Nc1ccc(C)cc1 | 103.6 | -12.8 | -6.3 | 1.0 | 2.5 | -17.2
COc1ccc(-c2csc(NC(=S)NC(=O)/C=C/c3ccco3)n2)cc1OC | 104.3 | 1.2 | 11.6 | 10.5 | 3.7 | -16.1
Cc1cccc(N2CCN(C(=O)C3CCN(S(=O)(=O)c4c(C)noc4C)CC3)CC2C)c1 (configuration not stated) | 46.2* | 2.0 | -3.2 | 23.7 | 3.2 | 2.3
COc1ccccc1NC(=O)COC(=O)c1cc(C)nc2ccccc12 | 99.5 | / | / | / | / | /
Cc1ccc(C)c(N2CCN(S(=O)(=O)c3ccc4c(c3)CCC(=O)N4)CC2)c1 | / | 0.1 | 103.8* | 0.0 | 3.6 | -14.9

High-throughput results: PubChem, several laboratories
